{"source": "ChEMBL document CHEMBL1121953", "about": "“Carbon-7 substituted actinomycin D analogues as improved antitumor agents: synthesis and DNA-binding and biological properties” (J Med Chem, 1982)", "key": {"[1]": {"assay": "In vitro growth inhibitory activity for effect on melting temperature of DNA was determined", "how_it_was_run": "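DNA thermal denaturation; ΔTm = Tm of DNA-drug complex minus Tm of DNA. Drug 1.4×10⁻⁴ M, DNA (P) 1.4×10⁻³ M in 0.01 M phosphate buffer pH 7.0 with 5×10⁻³ M EDTA and 5% dimethyl sulfoxide.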"}, "[2]": {"species_on_record": "Homo sapiens", "assay": "In vitro growth inhibitory activity against human lymphoblastic leukemia cells", "assay_type": "functional", "conditions": "read-out: ID50 (the source's name)", "how_it_was_run": "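CCRF-CEM human lymphoblastic leukemia cells in log-phase growth; compounds dissolved in Me₂SO, final growth medium 1% Me₂SO.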"}, "[3]": {"tested_on": "P388", "assay": "Antitumor activity against P-388 lymphocytic leukemia in CDF1 hybrid male mice measured as median survival time ( 0.3 mg/kg),ip", "assay_type": "functional, Mus musculus", "how_it_was_run": "(§1)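 Male CDF1 mice (18-23 g) were inoculated ip with 10⁶ P-388 cells on day 0. Drug was given ip in 10% dimethyl sulfoxide-saline on days 1, 5 and 9. Test solutions were kept at 0-4 °C, protected from light, and checked periodically for stability and homogeneity by TLC and HPLC. Read-out was survival, median survival time, increase in life span and tumor-free cures per 7 animals.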"}, "[4]": {"tested_on": "P388", "assay": "Antitumor activity against P-388 lymphocytic leukemia in CDF1 hybrid male mice measured as percent increase in lifespan( 0.15 mg/kg),ip", "assay_type": "functional", "conditions": "Mus musculus", "how_it_was_run": "as §1"}, "[5]": {"tested_on": "P388", "assay": "Number of mice with P-388 lymphocytic leukemia cured( 0.3 mg/kg),ip; 1/7", "assay_type": "functional, Mus musculus", "how_it_was_run": "as §1"}, "[6]": {"tested_on": "P388", "assay": "Maximum tolerated dose was compared to 7-(2,3-Epoxypropoxy)-actinomycin D against P-388 leukemia in mice(3 days)", "assay_type": "functional, Mus musculus", "how_it_was_run": "(§2)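 Tumor-free male CDF1 mice (18-23 g) received a broad dose range ip in 10% dimethyl sulfoxide-saline, either on days 1, 5, 9 (three injections) or on 4 successive days (qd 1-4). Deaths were recorded over 21 days. MTD was the dose lethal to 10% (LD10), taken from a plot of log dose vs percent mortality. Average of two experiments.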"}, "[7]": {"tested_on": "P388", "assay": "Number of mice with P-388 lymphocytic leukemia cured.( 1.8 mg/kg),ip; 3/7", "assay_type": "functional, Mus musculus"}, "[8]": {"tested_on": "P388", "assay": "Antitumor activity against P-388 lymphocytic leukemia in CDF1 hybrid male mice measured as percent increase in lifespan( 2.4 mg/kg),ip", "assay_type": "functional", "conditions": "Mus musculus", "how_it_was_run": "as §1"}, "[9]": {"tested_on": "P388", "assay": "Antitumor activity against P-388 lymphocytic leukemia in CDF1 hybrid male mice measured as percent increase in lifespan( 0.3 mg/kg),ip", "assay_type": "functional", "conditions": "Mus musculus", "how_it_was_run": "as §1"}, "[10]": {"tested_on": "P388", "assay": "Antitumor activity against P-388 lymphocytic leukemia in CDF1 hybrid male mice measured as median survival time ( 2.4 mg/kg),ip", "assay_type": "functional, Mus musculus", "how_it_was_run": "as §1"}, "[11]": {"tested_on": "P388", "assay": "Number of mice with P-388 lymphocytic leukemia cured( 0.6 mg/kg),ip; 1/7", "assay_type": "functional, Mus musculus", "how_it_was_run": "as §1"}, "[12]": {"tested_on": "P388", "assay": "Number of mice with P-388 lymphocytic leukemia cured( 2.4 mg/kg),ip; 2/7", "assay_type": "functional, Mus musculus", "how_it_was_run": "as §1"}, "[13]": {"tested_on": "P388", "assay": "Antitumor activity against P-388 lymphocytic leukemia in CDF1 hybrid male mice measured as percent increase in (1.2 mg/kg),ip", "assay_type": "functional, Mus musculus", "how_it_was_run": "as §1"}, "[14]": {"tested_on": "P388", "assay": "Antitumor activity against P-388 lymphocytic leukemia in CDF1 hybrid male mice measured as median survival time ( 0.15 mg/kg),ip", "assay_type": "functional, Mus musculus", "how_it_was_run": "as §1"}, "[15]": {"tested_on": "P388", "assay": "Antitumor activity against P-388 lymphocytic leukemia in CDF1 hybrid male mice measured as median survival time ( 1.2 mg/kg),ip", "assay_type": "functional, Mus musculus", "how_it_was_run": "as §1"}, "[16]": {"tested_on": "P388", "assay": "Antitumor activity against P-388 lymphocytic leukemia in CDF1 hybrid male mice measured as percent increase in lifespan( 0.6 mg/kg),ip", "assay_type": "functional", "conditions": "Mus musculus", "how_it_was_run": "as §1"}, "[17]": {"tested_on": "P388", "assay": "Number of mice with P-388 lymphocytic leukemia cured.( 0.15 mg/kg),ip; 0/7", "assay_type": "functional, Mus musculus", "how_it_was_run": "as §1"}, "[18]": {"tested_on": "P388", "assay": "Minimum effective dose was compared to 7-(2,3-Epoxypropoxy)-actinomycin D against P-388 leukemia in mice(4 days)", "assay_type": "functional, Mus musculus", "how_it_was_run": "(§3)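 MED was the dose (mg/kg) giving a 40% increase in life span over control in mice bearing ip P-388 leukemia. Drug was given ip in 10% dimethyl sulfoxide-saline on a q4d 1, 5, 9 (three injections) or qd 1-4 (four injections) schedule.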"}, "[19]": {"tested_on": "P388", "assay": "Antitumor activity against P-388 lymphocytic leukemia in CDF1 hybrid male mice measured as median survival time (1.8 mg/kg),ip", "assay_type": "functional, Mus musculus", "how_it_was_run": "as §1"}, "[20]": {"tested_on": "P388", "assay": "Minimum effective dose was determined compared to 7-(2,3-Epoxypropoxy)-actinomycin D against P-388 leukemia in mice(3 days)", "assay_type": "functional, Mus musculus", "design": "unit: mg/kg", "how_it_was_run": "as §3"}, "[21]": {"tested_on": "P388", "assay": "Maximum tolerated dose was compared to 7-(2,3-Epoxypropoxy)-actinomycin D against P-388 leukemia in mice(4 days)", "assay_type": "functional, Mus musculus", "how_it_was_run": "as §2"}, "[22]": {"tested_on": "P388", "assay": "Antitumor activity against P-388 lymphocytic leukemia in CDF1 hybrid male mice measured as percent increase in lifespan(1.8 mg/kg),ip", "assay_type": "functional, Mus musculus", "how_it_was_run": "as §1"}, "[23]": {"tested_on": "P388", "assay": "Number of mice with P-388 lymphocytic leukemia cured( 1.2 mg/kg),ip; 3/7", "assay_type": "functional, Mus musculus", "how_it_was_run": "as §1"}, "[24]": {"tested_on": "P388", "assay": "Antitumor activity against P-388 lymphocytic leukemia in CDF1 hybrid male mice measured as median survival time ( 0.6 mg/kg),ip", "assay_type": "functional, Mus musculus", "how_it_was_run": "as §1"}, "[25]": {"assay": "Therapeutic Index measured as the MTD/MED ratio compared to that of compound 3", "conditions": "read-out: Therapeutic index", "how_it_was_run": "(§4)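 Therapeutic index is MTD/MED, with ip dosing in 10% dimethyl sulfoxide-saline on a qd 1-4 or q4d 1, 5, 9 schedule. MED is the dose giving a 40% increase in life span over control in P-388-bearing mice. MTD is the LD10 in tumor-free male CDF1 mice (18-23 g) over 21 days, read from a log dose vs. percent mortality plot and averaged over 2-3 experiments.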"}, "[26]": {"assay": "Therapeutic Index measured as the MTD/MED ratio compared to that of compound 4", "conditions": "read-out: Therapeutic index", "how_it_was_run": "as §4"}}}
{"smiles": "Cc1c2oc3c(C)c(OCC(O)CO)cc(C(=O)N[C@H]4C(=O)N[C@@H](C(C)C)C(=O)N5CCC[C@H]5C(=O)N(C)CC(=O)N(C)[C@@H](C(C)C)C(=O)O[C@H]4C)c3nc-2c(C(=O)N[C@H]2C(=O)N[C@@H](C(C)C)C(=O)N3CCC[C@H]3C(=O)N(C)CC(=O)N(C)[C@@H](C(C)C)C(=O)O[C@H]2C)c(N)c1=O", "note": "(stereo not given in full)", "values": [{"measurement": "DNA melting temperature shift (ΔTm)", "setting": "[1]", "value": 5.1, "unit": "°C"}]}
{"smiles": "CCN(CC)C(=O)c1c2nc3c(C(=O)N(CC)CC)ccc(C)c3oc-2c(C)c(=O)c1N", "values": [{"measurement": "DNA melting temperature shift (ΔTm)", "setting": "[1]", "value": 0, "unit": "°C"}, {"measurement": "IC50", "setting": "[2]", "value": "~10", "unit": "mg/L"}]}
{"smiles": "Cc1c2oc3c(C)c(O)c(N)c(C(=O)N[C@H]4C(=O)N[C@@H](C(C)C)C(=O)N5CCC[C@H]5C(=O)N(C)CC(=O)N(C)[C@H](C(C)C)C(=O)O[C@H]4C)c3nc-2c(C(=O)N[C@@H]2C(=O)N[C@H](C(C)C)C(=O)N3CCC[C@@H]3C(=O)N(C)CC(=O)N(C)[C@@H](C(C)C)C(=O)O[C@@H]2C)cc1=O", "values": [{"measurement": "DNA melting temperature shift (ΔTm)", "setting": "[1]", "value": 6.7, "unit": "°C"}]}
{"smiles": "Cc1c2oc3c(C)c(OCC4CO4)cc(C(=O)N[C@H]4C(=O)N[C@@H](C(C)C)C(=O)N5CCC[C@H]5C(=O)N(C)CC(=O)N(C)[C@@H](C(C)C)C(=O)O[C@H]4C)c3nc-2c(C(=O)N[C@H]2C(=O)N[C@@H](C(C)C)C(=O)N3CCC[C@H]3C(=O)N(C)CC(=O)N(C)[C@@H](C(C)C)C(=O)O[C@H]2C)c(N)c1=O", "note": "(stereo not given in full)", "values": [{"measurement": "DNA melting temperature shift (ΔTm)", "setting": "[1]", "value": 6, "unit": "°C"}]}
{"smiles": "Cc1c2oc3c(C)c(OCC4CO4)cc(C(=O)N[C@@H]4C(=O)N[C@H](C(C)C)C(=O)N5CCC[C@H]5C(=O)N(C)CC(=O)N(C)[C@@H](C(C)C)C(=O)O[C@@H]4C)c3nc-2c(C(=O)N[C@@H]2C(=O)N[C@H](C(C)C)C(=O)N3CCC[C@H]3C(=O)N(C)CC(=O)N(C)[C@@H](C(C)C)C(=O)O[C@@H]2C)c(N)c1=O", "note": "(stereo not given in full) [listing 1 of 2 here]", "values": [{"measurement": "MST", "setting": "[3]", "value": 40, "unit": "days"}, {"measurement": "ILS at 0.15 mg/kg", "setting": "[4]", "value": 164, "unit": "%"}, {"measurement": "Cure", "setting": "[5]", "value": 1}, {"measurement": "MTD", "setting": "[6]", "value": 3.6}, {"measurement": "Cure", "setting": "[7]", "value": 3}, {"measurement": "ILS at 2.4 mg/kg", "setting": "[8]", "value": 136, "unit": "%"}, {"measurement": "ILS at 0.3 mg/kg", "setting": "[9]", "value": 263, "unit": "%"}, {"measurement": "MST", "setting": "[10]", "value": 26, "unit": "days"}, {"measurement": "Cure", "setting": "[11]", "value": 1}, {"measurement": "Cure", "setting": "[12]", "value": 2}, {"measurement": "ILS", "setting": "[13]", "value": 291, "unit": "%"}, {"measurement": "MST", "setting": "[14]", "value": 29, "unit": "days"}, {"measurement": "MST", "setting": "[15]", "value": 43, "unit": "days"}, {"measurement": "ILS at 0.6 mg/kg", "setting": "[16]", "value": 255, "unit": "%"}, {"measurement": "Cure", "setting": "[17]", "value": 0}, {"measurement": "MED", "setting": "[18]", "value": 0.0375}, {"measurement": "MST", "setting": "[19]", "value": 44, "unit": "days"}, {"measurement": "MED", "setting": "[20]", "value": 0.05}, {"measurement": "MTD", "setting": "[21]", "value": 1.6}, {"measurement": "ILS", "setting": "[22]", "value": 300, "unit": "%"}, {"measurement": "Cure", "setting": "[23]", "value": 3}, {"measurement": "IC50", "setting": "[2]", "value": 0.009, "unit": "mg/L"}, {"measurement": "MST", "setting": "[24]", "value": 41, "unit": "days"}]}
{"smiles": "Cc1c2oc3c(C)c(OCC4CO4)cc(C(=O)N[C@@H]4C(=O)N[C@H](C(C)C)C(=O)N5CCC[C@H]5C(=O)N(C)CC(=O)N(C)[C@@H](C(C)C)C(=O)O[C@@H]4C)c3nc-2c(C(=O)N[C@@H]2C(=O)N[C@H](C(C)C)C(=O)N3CCC[C@H]3C(=O)N(C)CC(=O)N(C)[C@@H](C(C)C)C(=O)O[C@@H]2C)c(N)c1=O", "note": "(stereo not given in full) [listing 2 of 2 here]", "values": [{"measurement": "selectivity ratio", "setting": "[25]", "value": 72}, {"measurement": "selectivity ratio", "setting": "[26]", "value": 43}]}
